Bioassay records (PubChem BioAssay)
This is a sample that favours compounds with a hit; in the whole collection about 2.6% have one here.
SENP7 block = SENP7 protease inhibitors, primary screen, biochemical, luminescence, uHTS | Sentrin-specific protease 7 (Homo sapiens), Q9BQF6 | recombinant SENP7, Z-RLRGG-aminoluciferin luminescence, 40 min | inhibition, % at 5 µM | 330,000 tested, 1.5% active;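 active means inhibition above about 50% at the single test dose, limit read from the data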;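 further: plate controls were DMSO with enzyme for no effect and no enzyme buffer wells for full effect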
SENP8 block-1 = human SENP8 protease inhibitors, primary screen, biochemical, fluorescence, Nedd8 protein substrate, uHTS; 360,000 tested, 0.64% active; recombinant SENP8; Sentrin-specific protease 8 (Homo sapiens), Q96LD8; inhibition, % at 20 µM; in the data active means inhibition mostly above about 40%, no sharp cut-off; inactive means mostly below about 27%
UCH37 DUB inh = inhibitors of human UCH37 deubiquitinase, primary screen, biochemical, Ub-AMC cleavage, fluorescence. Ubiquitin carboxyl-terminal hydrolase isozyme L5 (Homo sapiens), Q9Y5K5. purified proteasome/UCH37. inhibition, % (concentration not given with the values). 330,000 tested, 0.33% active;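 active means mean inhibition over replicate wells above about 20%, limit read from the data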;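 further: 0% = compound-free wells with enzyme and 100% = wells lacking proteasome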
Target sequence (Q9Y5K5 whole entry, looked up): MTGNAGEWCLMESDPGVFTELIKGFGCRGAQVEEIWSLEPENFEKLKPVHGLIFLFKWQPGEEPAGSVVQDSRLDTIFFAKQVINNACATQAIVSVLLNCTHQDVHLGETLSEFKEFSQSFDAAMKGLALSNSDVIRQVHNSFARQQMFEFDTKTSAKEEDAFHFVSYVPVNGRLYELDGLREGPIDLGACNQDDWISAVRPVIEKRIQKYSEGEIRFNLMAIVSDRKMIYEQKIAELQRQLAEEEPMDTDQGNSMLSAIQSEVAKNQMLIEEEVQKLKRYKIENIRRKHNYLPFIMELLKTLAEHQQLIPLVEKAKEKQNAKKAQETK
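Material: human UCH37 enzyme supplied as purified proteasome complex. Measure: % inhibition of Ub-AMC cleavage fluorescence. Medium: pH 7.4 Tris-HCl (50 mM) with ovalbumin, ATP-MgCl2, DTT. Times: 30 min preincubation with enzyme, 25 min cleavage at room temperature. Detection: AMC fluorescence intensity at 355/460 nm.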
SENP1 FRET inh = human SENP1 catalytic domain inhibitors, primary screen, biochemical, FRET, uHTS; recombinant SENP1 catalytic domain, CyPet-SUMO1-YPet FRET cleavage; inhibition, % at 10 µM; 360,000 tested, 0.21% active; AID 624204, 2012;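 active means inhibition at least 30% at 10 µM, raw YFP signal under a set limit, fluorescence ratio 0.5 to 1.5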;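 further: 0% = enzyme with DMSO and 100% = no enzyme wells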
Target sequence (Q9P0U3 419-644 limits assumed): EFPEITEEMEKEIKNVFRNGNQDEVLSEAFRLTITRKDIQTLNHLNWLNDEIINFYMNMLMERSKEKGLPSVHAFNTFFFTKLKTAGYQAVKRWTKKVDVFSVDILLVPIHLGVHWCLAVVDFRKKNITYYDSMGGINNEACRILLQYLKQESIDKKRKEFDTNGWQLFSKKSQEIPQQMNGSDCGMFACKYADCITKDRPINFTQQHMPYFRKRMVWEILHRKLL
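Test system: hSENP1 catalytic domain, recombinant; Amount: 20 pM final SENP1 enzyme; Medium: Tris pH 8 buffer plus EDTA, NaCl, BME, BSA, NP40, catalase; Schedule: 50 min enzyme reaction, room temperature, light-protected; Technique: FRET fluorescence in CFP and YFP emission channels; Controls: no-enzyme wells low, DMSO-plus-enzyme wells high control.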
SENP6 block = SENP6 protease inhibitors, primary screen, biochemical, luminescence, uHTS; Sentrin-specific protease 6 (Homo sapiens), Q9GZR1; Recombinant SENP6 catalytic domain, aminoluciferin luminescence; inhibition, % at 10 µM; 330,000 tested, 1.8% active;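 active means inhibition above about 50% at the single tested dose, limit read from the data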;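 further: plate controls were DMSO wells with enzyme for no effect and DMSO wells lacking enzyme for full effect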
SENP8 block-2 = SENP8 protease inhibitors, primary screen, biochemical, luminescence | Sentrin-specific protease 8 (Homo sapiens), Q96LD8 | purified SENP8, Z-RLRGG-aminoluciferin cleavage | inhibition, % at 10 µM | 330,000 tested, 1.2% active; in the data active means inhibition above about 50%
* = called active by the depositor; i = inactive; . = no result shown.

SMILES | SENP7 block | SENP8 block-1 | UCH37 DUB inh | SENP1 FRET inh | SENP6 block | SENP8 block-2
COc1cc(S(=O)(=O)N2CCOCC2)ccc1NC(=O)CSc1nnc(N)s1 | -1.9 | 1.8 | 29.8* | 0.3 | 7.7 | 0.4
CCOc1cc(CNc2ccc(O)cc2)ccc1OCc1ccc(Cl)cc1Cl | 71.7* | 75.4* | . | 15.9 | -2.8 | -5.6
CCOC(=O)c1sc(NC(=O)c2ccc(OC(C)=O)cc2)nc1C | 99.1* | -52.9 | -74.0 | -0.1 | 98.0* | 68.2*
CC(=NNC(=O)c1cc(-c2cccc([N+](=O)[O-])c2)n[nH]1)c1ccc(Cl)cc1 | . | . | 7.8 | . | . | .
CC1=NN(Cc2ccccc2)C(=O)/C1=C\c1ccc(N(C)C)cc1 | 8.3 | 40.0* | 0.9 | 3.6 | 1.3 | 7.2
O=C(C(=O)c1ccc(O)c(O)c1)c1ccc(O)c(O)c1 | . | 23.0 | 23.5* | 1.8 | . | .
O=C1Nc2ccccc2/C1=N\N=C\c1ccc(O)c(O)c1 | -12.8 | 56.7* | . | 4.0 | -11.0 | -13.6
Cn1c(-c2ccccc2)cc(=O)c2ccccc21 | -1.9 | 4.3 | 3.8 | -2.2 | -7.0 | 9.9
Cc1nonc1C(=O)NN=Cc1ccc(O)cc1 | . | . | 2.9 | . | . | .
CCCCC(O)=NS(=O)(=O)c1ccc(N=NN(C)C)cc1 | . | . | 1.0 | . | . | .
O=C(NN=Cc1cccnc1)c1cc(-c2cccs2)nc2ccccc12 | . | . | -251.7 | . | . | .
CC(Cn1nnc([N+](=O)[O-])n1)=NNC(=O)c1ccccc1 | . | . | -1.6 | . | . | .
O=C1C=C(N2CCN(c3ccccn3)CC2)C(=O)c2c(O)ccc(O)c21 | . | 76.3* | . | 2.4 | . | .
Cn1cccc1C=NNC(=O)Cc1cccs1 | . | . | 3.6 | . | . | .
COc1ccc(-n2cc(-c3ccc(C)cc3)[n+]3c2SCC3)cc1 | 2.3 | 11.9 | 34.6* | 3.0 | -20.9 | 0.4
COc1ccc(OC)c(S(=O)(=O)N(C)CC(=O)N2CCCCC2)c1 | -3.0 | 13.7 | 0.9 | -1.7 | -12.1 | -5.3
O=C(Cc1ccc([N+](=O)[O-])cc1)NN=Cc1cccnc1 | . | . | 4.9 | . | . | .
COc1ccc(CNC(=O)[C@@H](NC(=O)C2CCN(C(=O)[C@@H]3CCCN3C(=O)OC(C)(C)C)CC2)C(C)C)cc1 | -12.0 | 6.9 | 0.2 | 3.6 | -17.4 | -18.4
CCN(CC)c1ccc(C=NNC(=O)c2cccc(S(=O)(=O)N3CCOCC3)c2)cc1 | . | . | -31.6 | . | . | .
Cc1nc2ccccc2n1C(=NS(=O)(=O)c1ccc(Br)cc1)c1ccccc1 | . | . | 2.0 | . | . | .
O=C(c1cc(-c2cccc(O)c2)on1)N1CCCCCC1 | 16.2 | 11.7 | 0.9 | 0.5 | 37.3 | 20.2
O=C(Cn1cc([N+](=O)[O-])cn1)NCc1ccccc1 | 1.0 | 9.3 | 0.6 | -4.0 | 8.6 | -1.4
CCN1/C(=C/c2ccc3cc(C)ccc3[n+]2C)Sc2ccc3sccc3c21 | . | 28.6 | 7.1 | 44.1* | . | .
COC(=O)c1ccc(COc2ccc(C)c(C)c2)o1 | 3.5 | 9.6 | 0.9 | -1.5 | 36.2 | 28.7
Cc1nnc(N2CCC(C(=O)N3CCCCC3)CC2)c2nn(-c3ccc(Cl)cc3)c(C)c12 | 13.7 | -345.2 | -45.2 | 1.8 | -7.6 | -3.8
SMILES | SENP7 block | SENP8 block-1 | UCH37 DUB inh | SENP1 FRET inh | SENP6 block | SENP8 block-2
O=C(N/N=C/c1ccc(O)c(O)c1O)/C(=C/c1ccc([N+](=O)[O-])cc1)NC(=O)c1ccccc1 | 2.2 | 71.9* | . | 3.8 | 17.7 | 0.3
CCS(=O)(=O)N=C(N)c1ccccc1 | . | . | -0.1 | . | . | .
CCCCN1/C(=C/c2ccc3ccccc3[n+]2CC)Sc2ccccc21 | 8.0 | 12.3 | 3.9 | 70.1* | 3.2 | -0.5
COc1cc(-c2nc(-c3cccnc3)no2)cc(OC)c1OC | 2.0 | -20.9 | 5.1 | 0.0 | 3.4 | -3.4
CC(=O)NC(c1ccc(C)cc1)c1cc([N+](=O)[O-])c2cccnc2c1O (centres undefined) | 7.8 | 41.9* | 15.0 | -2.1 | 16.9 | 6.1
C=CCNC(=O)/C(C#N)=C/c1ccc(C)o1 | 2.9 | 3.8 | 21.9* | 0.2 | 7.4 | 5.6
COc1ccc2nc(C=NNC(=O)CCNC(=O)OC(C)(C)C)ccc2c1 | . | . | -337.8 | . | . | .
O=C(c1ccccc1)c1ccc(O)c(O)c1O | . | 46.7* | . | 0.4 | . | .
CCC(C)S(=O)(=O)c1snnc1C (centres undefined) | 16.0 | 15.4 | 30.8* | -2.2 | 5.2 | 4.1
COc1cccc(NC(=O)/C=C/c2ccccc2[N+](=O)[O-])c1 | 93.7* | 34.2 | 2.2 | 1.1 | 97.8* | 90.5*
O=[N+]([O-])c1cc(C(F)(F)F)ccc1N1CCC(O)CC1 | 1.8 | 14.4 | 1.4 | 0.0 | -24.3 | 1.6
O=C(O)CN1C(=O)/C(=C\c2cc(Br)ccc2OCc2ccccc2F)SC1=S | 7.7 | 2.9 | 24.1* | 2.9 | 14.5 | 2.9
O=C1c2ccccc2C(=O)N1CCOc1ccccc1Br | 29.5 | 3.1 | 5.0 | -0.5 | 12.4 | 8.0
COc1ccccc1C1=NC(c2ccc(F)cc2)N=C1C (centres undefined) | 6.7 | 2.6 | 0.9 | 1.9 | -10.6 | -4.2
CCOC(=O)Nc1ccc(OC)cc1S(=O)(=O)N1CCCCC1 | -13.9 | i | 29.3* | 0.5 | -6.4 | -9.9
CCCC(=O)NC(c1ccco1)c1cc([N+](=O)[O-])c2cccnc2c1O (centres undefined) | 7.3 | 53.3* | 13.8 | 2.3 | 15.3 | 5.8
Cc1[nH]n(-c2ccccc2)c(=O)c1C(c1cccc([N+](=O)[O-])c1)c1c(C)[nH]n(-c2ccccc2)c1=O | 15.1 | 49.2* | 4.2 | 0.9 | 10.6 | -12.7
N#CC1=C2SCN(Cc3ccccc3)CN2C(=O)CC1c1ccccc1F (centres undefined) | 1.5 | -48.1 | 6.9 | -104.2 | 3.7 | 12.5
COc1cccc(/C=N/NC(=O)C(=O)Nc2ccccc2OC(F)(F)C(F)F)c1O | -8.5 | 18.8 | . | 35.0* | -11.8 | -15.7
O=C1CC(c2ccc3c(c2)OCO3)CN1 (centres undefined) | -1.9 | 10.5 | 27.1* | 0.4 | -8.2 | 6.7
NC1=C(Br)C(=O)c2ncccc2C1=O | . | 96.5* | . | 0.5 | . | .
O=C(O)c1cc(NN=Nc2cccc(S(=O)(=O)O)c2)cc([N+](=O)[O-])c1 | -9.2 | 20.0 | 14.6 | 0.3 | -12.2 | -5.2
Cc1cc(C=O)c(C)n1-c1ccc(NC2CCCC2)c([N+](=O)[O-])c1 | 4.9 | 41.9* | 3.4 | 6.7 | -10.2 | 0.4
O=C(c1ccc(S(=O)(=O)N2CCCC2)cc1)N(c1ccc(F)cc1)C1C=CS(=O)(=O)C1 (centres undefined) | -6.4 | 3.1 | -1.6 | 3.4 | 0.0 | 11.7
CC(Cc1ccccc1)NC(=O)c1cc2ccccc2o1 (centres undefined) | -4.1 | 10.9 | 4.3 | 2.8 | -6.5 | -7.7
O=C(CNC(=O)c1ccccc1Br)NN=Cc1ccc(O)cc1 | . | . | -2.0 | . | . | .
